Laboratory results taken from ChEMBL document CHEMBL1147762, “A new chemical tool for exploring the physiological function of the PDE2 isozyme” (Bioorg Med Chem Lett, 2006).

How the values were obtained:
[1] = molecular target: Phosphodiesterase 1 (Homo sapiens, UniProt P54750+Q01064+Q14123); experiment: Inhibitory activity against PDE1 by scintillation proximity assay; format: protein assay
Outline: (§1)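 Phosphodiesterase inhibition run as a scintillation proximity assay, with enzyme at a concentration in the linear range. Final substrate was 1 µM, below one-third of the enzyme K_M, so that IC50 approximates Ki. Values are means of n experiments with standard deviation.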

[2] = molecular target: B1 bradykinin receptor (Homo sapiens) (UniProt P46663); experiment: Percentage binding to bradykinin B1 at 10 uM
[3] = molecular target: 3-phosphoinositide-dependent protein kinase 1 (Homo sapiens) (UniProt O15530); experiment: Inhibition of PDK1 at 10 uM
[4] = molecular target: Casein kinase I (Homo sapiens) (UniProt Q9HCP0+P78368+P48730+P49674+P48729); experiment: Inhibition of CK1 at 10 uM; format: protein assay
[5] = Tmax in rat; format: ADME, organism-based; settings: Sprague-Dawley, in vivo
[6] = molecular target: Phosphorylase kinase (Homo sapiens) (UniProt P15735+P46020+P46019+Q93100+Q16816); experiment: Inhibition of PHK at 10 uM; format: protein-complex assay
[7] = Cmax in rat; format: ADME, organism-based; settings: Sprague-Dawley, in vivo
Outline: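 Sprague–Dawley rats were dosed intravenously at 1 mg/kg in EtOH:PEG 400:H2O (1:4:5) and orally at 30 mg/kg in 0.5% methylcellulose.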

[8] = molecular target: 5-hydroxytryptamine receptor 2C (Homo sapiens) (UniProt P28335); experiment: Percentage binding to serotonin 5HT2C at 10 uM
[9] = molecular target: Voltage-gated L-type calcium channel (Homo sapiens, UniProt Q13936+Q13698+Q01668+O60840); experiment: Percentage binding to Ca2+ channel L at 10 uM; format: protein assay
[10] = molecular target: High affinity cGMP-specific 3',5'-cyclic phosphodiesterase 9A (Homo sapiens, UniProt O76083); experiment: Inhibitory activity against PDE9 by scintillation proximity assay
Outline: (§2)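 Scintillation proximity assay for phosphodiesterase inhibition. Enzyme is used at a concentration within the linear range, and its KM was measured. Final substrate concentration is 1 µM, below one-third of KM, so IC50 approximates Ki. Results are means of n experiments with standard deviation.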

[11] = molecular target: 3',5'-cyclic-AMP phosphodiesterase 4A (Homo sapiens, UniProt P27815); experiment: Inhibitory activity against PDE4A by scintillation proximity assay; outline: as §1
[12] = molecular target: High affinity cAMP-specific and IBMX-insensitive 3',5'-cyclic phosphodiesterase 8A (Homo sapiens, UniProt O60658); experiment: Inhibitory activity against PDE8A by scintillation proximity assay; outline: as §2
[13] = Apical Caco-2 cell membrane permeability; format: ADME, cell-based; settings: human
[14] = molecular target: Type-1 angiotensin II receptor (Homo sapiens) (UniProt P30556); experiment: Percentage binding to angiotensin II type1 receptor at 10 uM
[15] = molecular target: Protein kinase C alpha type (Homo sapiens) (UniProt P17252); experiment: Inhibition of PKCalpha at 10 uM
[16] = molecular target: 3',5'-cyclic-AMP phosphodiesterase 4B (Homo sapiens, UniProt Q07343); experiment: Inhibitory activity against PDE4B by scintillation proximity assay; outline: as §1
[17] = Oral bioavailability in rat; format: ADME, organism-based; settings: Sprague-Dawley, in vivo
Outline: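 Sprague–Dawley rats were dosed intravenously at 1 mg/kg in EtOH:PEG 400:H2O (1:4:5) and orally at 30 mg/kg in 0.5% methylcellulose. Plasma was sampled at 0.083, 0.25, 0.5, 1, 2, 4, 6 and 8 h after dosing and analysed.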

[18] = molecular target: Mitogen-activated protein kinase 13 (Homo sapiens) (UniProt O15264); experiment: Inhibition of SAPK4 at 10 uM
[19] = molecular target: Muscarinic acetylcholine receptor M3 (Homo sapiens) (UniProt P20309); experiment: Percentage binding to muscarinic M3 at 10 uM
[20] = molecular target: 5-hydroxytryptamine receptor 4 (Homo sapiens) (UniProt Q13639); experiment: Percentage binding to serotonin 5HT4 at 10 uM
[21] = molecular target: Serine/threonine-protein kinase Chk1 (Homo sapiens) (UniProt O14757); experiment: Inhibition of CHK1 at 10 uM
[22] = molecular target: Glutamate [NMDA] receptor (Homo sapiens) (UniProt Q05586+Q12879+Q13224+O15399+O60391+Q14957+Q8TCU5); experiment: Percentage binding to NMDA at 10 uM; format: protein-complex assay
[23] = molecular target: Platelet-activating factor receptor (Homo sapiens) (UniProt P25105); experiment: Percentage binding to PAF at 10 uM

Sequence of Mitogen-activated protein kinase 13 (Homo sapiens) (O15264 whole entry): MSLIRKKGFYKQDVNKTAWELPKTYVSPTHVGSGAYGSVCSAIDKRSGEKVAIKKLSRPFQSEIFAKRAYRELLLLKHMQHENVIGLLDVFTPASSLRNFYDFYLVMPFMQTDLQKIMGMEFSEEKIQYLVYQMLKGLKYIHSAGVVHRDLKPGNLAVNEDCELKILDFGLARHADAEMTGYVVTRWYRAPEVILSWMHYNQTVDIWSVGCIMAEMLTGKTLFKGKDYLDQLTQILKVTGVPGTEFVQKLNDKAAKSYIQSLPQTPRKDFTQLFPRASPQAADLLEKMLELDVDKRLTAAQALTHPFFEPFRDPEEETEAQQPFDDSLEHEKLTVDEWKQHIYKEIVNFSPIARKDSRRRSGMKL
Sequence of B1 bradykinin receptor (Homo sapiens) (P46663 whole entry): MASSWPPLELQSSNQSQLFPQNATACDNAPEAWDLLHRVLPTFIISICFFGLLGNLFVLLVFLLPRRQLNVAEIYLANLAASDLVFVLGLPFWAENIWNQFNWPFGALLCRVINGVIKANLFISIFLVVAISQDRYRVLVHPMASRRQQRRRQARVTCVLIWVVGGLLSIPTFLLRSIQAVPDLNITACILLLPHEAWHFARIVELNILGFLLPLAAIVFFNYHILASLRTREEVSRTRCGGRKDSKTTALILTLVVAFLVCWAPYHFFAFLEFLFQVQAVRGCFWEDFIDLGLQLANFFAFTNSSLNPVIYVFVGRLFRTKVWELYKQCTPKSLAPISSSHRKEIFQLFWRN
Sequence of High affinity cAMP-specific and IBMX-insensitive 3',5'-cyclic phosphodiesterase 8A (O60658 whole entry): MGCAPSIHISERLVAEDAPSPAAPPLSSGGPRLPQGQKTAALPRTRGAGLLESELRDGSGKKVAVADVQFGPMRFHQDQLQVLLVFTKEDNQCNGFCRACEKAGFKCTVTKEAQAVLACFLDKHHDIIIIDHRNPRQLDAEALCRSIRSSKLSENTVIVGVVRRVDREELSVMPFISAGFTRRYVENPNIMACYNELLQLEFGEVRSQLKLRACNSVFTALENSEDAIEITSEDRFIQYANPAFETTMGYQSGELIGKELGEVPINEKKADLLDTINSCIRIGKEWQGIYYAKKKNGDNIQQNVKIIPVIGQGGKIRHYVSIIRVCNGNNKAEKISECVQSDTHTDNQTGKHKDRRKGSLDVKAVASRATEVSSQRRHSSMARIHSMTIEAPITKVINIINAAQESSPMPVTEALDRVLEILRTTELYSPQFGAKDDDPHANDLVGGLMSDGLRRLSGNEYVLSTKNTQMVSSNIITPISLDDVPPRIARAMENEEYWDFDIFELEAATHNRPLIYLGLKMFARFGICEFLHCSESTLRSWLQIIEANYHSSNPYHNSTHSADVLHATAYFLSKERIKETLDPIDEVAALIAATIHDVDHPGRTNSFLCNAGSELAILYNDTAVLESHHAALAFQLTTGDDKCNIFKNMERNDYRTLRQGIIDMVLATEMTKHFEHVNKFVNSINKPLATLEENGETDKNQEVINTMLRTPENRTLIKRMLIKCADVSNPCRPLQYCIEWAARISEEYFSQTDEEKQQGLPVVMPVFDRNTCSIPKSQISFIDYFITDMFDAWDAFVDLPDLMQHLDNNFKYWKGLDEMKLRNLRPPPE
Sequence of High affinity cGMP-specific 3',5'-cyclic phosphodiesterase 9A (O76083 whole entry): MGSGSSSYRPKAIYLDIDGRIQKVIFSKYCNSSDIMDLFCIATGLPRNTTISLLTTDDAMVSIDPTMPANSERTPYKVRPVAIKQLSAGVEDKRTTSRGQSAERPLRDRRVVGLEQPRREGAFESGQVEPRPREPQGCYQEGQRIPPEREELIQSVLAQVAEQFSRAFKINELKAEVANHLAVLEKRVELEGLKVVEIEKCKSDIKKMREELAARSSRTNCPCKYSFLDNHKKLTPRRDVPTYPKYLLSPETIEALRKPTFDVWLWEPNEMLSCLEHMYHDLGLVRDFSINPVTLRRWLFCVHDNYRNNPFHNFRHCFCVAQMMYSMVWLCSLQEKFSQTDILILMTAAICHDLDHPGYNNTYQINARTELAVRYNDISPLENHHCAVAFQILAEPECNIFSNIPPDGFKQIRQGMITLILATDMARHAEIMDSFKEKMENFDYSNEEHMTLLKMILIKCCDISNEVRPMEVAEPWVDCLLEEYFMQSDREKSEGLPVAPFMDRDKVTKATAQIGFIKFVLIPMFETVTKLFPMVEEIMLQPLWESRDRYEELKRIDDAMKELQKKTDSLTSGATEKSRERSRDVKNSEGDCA
Sequence of 3',5'-cyclic-AMP phosphodiesterase 4B (Q07343 whole entry): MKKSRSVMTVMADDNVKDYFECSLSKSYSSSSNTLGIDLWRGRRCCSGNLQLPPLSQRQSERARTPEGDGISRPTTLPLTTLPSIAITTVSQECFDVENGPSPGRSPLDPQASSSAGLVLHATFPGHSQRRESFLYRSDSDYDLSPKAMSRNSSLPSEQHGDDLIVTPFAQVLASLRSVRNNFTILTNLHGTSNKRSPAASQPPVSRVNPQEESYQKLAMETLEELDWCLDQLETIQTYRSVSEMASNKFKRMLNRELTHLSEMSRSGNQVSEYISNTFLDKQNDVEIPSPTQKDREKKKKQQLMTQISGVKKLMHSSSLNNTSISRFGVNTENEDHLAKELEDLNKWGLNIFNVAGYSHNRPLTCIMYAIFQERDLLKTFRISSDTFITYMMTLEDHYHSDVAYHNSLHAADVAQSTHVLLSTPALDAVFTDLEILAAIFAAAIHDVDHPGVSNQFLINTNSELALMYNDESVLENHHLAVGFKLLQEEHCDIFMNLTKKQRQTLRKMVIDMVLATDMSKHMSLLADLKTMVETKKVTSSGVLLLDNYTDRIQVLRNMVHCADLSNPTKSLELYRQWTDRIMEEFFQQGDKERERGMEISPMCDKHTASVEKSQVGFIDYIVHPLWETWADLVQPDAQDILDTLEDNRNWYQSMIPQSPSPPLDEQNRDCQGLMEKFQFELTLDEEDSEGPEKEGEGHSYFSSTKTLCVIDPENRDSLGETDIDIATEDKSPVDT
Sequence of Muscarinic acetylcholine receptor M3 (Homo sapiens) (P20309 whole entry, looked up): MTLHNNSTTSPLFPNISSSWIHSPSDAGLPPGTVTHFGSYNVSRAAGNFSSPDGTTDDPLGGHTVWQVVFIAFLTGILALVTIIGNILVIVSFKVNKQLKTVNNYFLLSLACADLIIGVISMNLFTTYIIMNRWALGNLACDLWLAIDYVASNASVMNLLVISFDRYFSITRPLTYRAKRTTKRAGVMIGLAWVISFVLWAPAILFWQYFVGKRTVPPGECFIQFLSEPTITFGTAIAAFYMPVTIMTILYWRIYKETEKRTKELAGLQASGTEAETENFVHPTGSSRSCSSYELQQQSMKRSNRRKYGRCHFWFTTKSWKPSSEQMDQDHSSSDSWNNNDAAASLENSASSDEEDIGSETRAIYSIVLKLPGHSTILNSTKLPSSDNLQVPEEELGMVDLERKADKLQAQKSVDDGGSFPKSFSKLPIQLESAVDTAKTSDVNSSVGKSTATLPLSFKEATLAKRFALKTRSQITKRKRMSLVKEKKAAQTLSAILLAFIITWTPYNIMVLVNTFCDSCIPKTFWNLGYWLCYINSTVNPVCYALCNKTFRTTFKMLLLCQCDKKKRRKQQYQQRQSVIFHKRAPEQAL
Sequence of 3',5'-cyclic-AMP phosphodiesterase 4A (P27815 whole entry): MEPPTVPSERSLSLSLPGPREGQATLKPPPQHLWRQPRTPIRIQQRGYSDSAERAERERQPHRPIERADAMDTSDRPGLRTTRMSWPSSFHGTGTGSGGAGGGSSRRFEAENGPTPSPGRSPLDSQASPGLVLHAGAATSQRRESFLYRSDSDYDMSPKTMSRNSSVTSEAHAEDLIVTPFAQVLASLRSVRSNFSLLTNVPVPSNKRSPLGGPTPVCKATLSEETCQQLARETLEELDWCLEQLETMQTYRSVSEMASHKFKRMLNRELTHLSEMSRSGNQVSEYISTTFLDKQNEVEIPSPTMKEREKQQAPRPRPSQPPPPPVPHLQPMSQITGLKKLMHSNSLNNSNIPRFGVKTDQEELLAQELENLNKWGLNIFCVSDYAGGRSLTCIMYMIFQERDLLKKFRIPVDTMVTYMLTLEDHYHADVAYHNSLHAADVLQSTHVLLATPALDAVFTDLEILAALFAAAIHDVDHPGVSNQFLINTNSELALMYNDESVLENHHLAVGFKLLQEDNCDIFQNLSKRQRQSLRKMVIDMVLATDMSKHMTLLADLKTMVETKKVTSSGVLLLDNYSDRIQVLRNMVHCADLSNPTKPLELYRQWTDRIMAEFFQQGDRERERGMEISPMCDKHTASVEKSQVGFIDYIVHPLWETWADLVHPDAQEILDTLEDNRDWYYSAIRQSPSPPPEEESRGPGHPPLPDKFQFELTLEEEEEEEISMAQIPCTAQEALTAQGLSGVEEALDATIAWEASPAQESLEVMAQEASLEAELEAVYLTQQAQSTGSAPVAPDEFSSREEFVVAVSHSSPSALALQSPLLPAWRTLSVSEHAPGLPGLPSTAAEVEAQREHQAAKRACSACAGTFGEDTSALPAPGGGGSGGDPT
Sequence of 5-hydroxytryptamine receptor 4 (Homo sapiens) (Q13639 whole entry): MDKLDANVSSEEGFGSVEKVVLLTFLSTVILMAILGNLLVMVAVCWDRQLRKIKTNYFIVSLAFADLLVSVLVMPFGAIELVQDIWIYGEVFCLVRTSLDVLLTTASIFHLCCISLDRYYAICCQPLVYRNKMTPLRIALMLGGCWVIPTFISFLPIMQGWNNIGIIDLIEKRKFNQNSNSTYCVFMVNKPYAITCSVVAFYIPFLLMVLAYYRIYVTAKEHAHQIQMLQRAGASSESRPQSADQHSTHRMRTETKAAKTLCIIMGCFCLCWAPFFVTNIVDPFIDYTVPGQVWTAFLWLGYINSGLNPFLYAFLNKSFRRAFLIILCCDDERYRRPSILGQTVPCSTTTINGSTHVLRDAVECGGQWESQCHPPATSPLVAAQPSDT

Structure (SMILES): CN1C(=O)C(C(=O)Nc2nncs2)c2cc3occc3cc21 (stereo not drawn)
- IC50 [1]: > 16 µM
- Activity [2]: 0%
- inhibition [3]: 0%
- inhibition [4]: 10%
- Tmax [5]: 48 min
- inhibition [6]: 0%
- Cmax [7]: 8300 ng/mL
- Activity [8]: 0%
- Activity [9]: 0%
- IC50 [10]: > 16 µM
- IC50 [11]: > 16 µM
- IC50 [12]: > 16 µM
- Papp [13]: 5 ×10⁻⁶ cm/s
- Activity [14]: 11%
- inhibition [15]: 13%
- IC50 [16]: > 16 µM
- bioavailability [17]: 41%
- inhibition [18]: 13%
- Activity [19]: 0%
- Activity [20]: 0%
- inhibition [21]: 0%
- Activity [22]: 7%
- Activity [23]: 21%
